From ChEMBL document CHEMBL1681751, “Synthesis and biological evaluation of imidazolo[2,1-b]benzothiazole derivatives, as potential p53 inhibitors” (Bioorg Med Chem, 2011) come the findings set out here.

In general, IC50 refers to the concentration that inhibits the measured activity by half.

Each structure is given as a SMILES string. The source made the active and inactive calls. The rule behind the calls is not given here. Where only a bound is given, the exact number is not on record here.

Series [1] deals with IGROV-1. The experiment in a line: Antiproliferative activity against human IGROV1 cells after 72 hrs by cell counter. It counts as functional, cell-based. The method in brief: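 Log-phase cells seeded in duplicate; for the paclitaxel combination, cells got compound 2 h before the antimicrotubule agent. Final DMSO at most 0.5%. After treatment, adherent cells were trypsinized and counted with a cell counter. IC50 is the concentration giving 50% fewer cells than untreated control.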

Series [2] concerns IGROV-1. As to the kind of experiment: Induction of apoptosis in human IGROV1 cells at 5 uM after 72 hrs by TUNEL assay. It counts as functional. The method in brief: (§1)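 IGROV-1 cells were exposed for 72 h; in the combination they were pretreated 2 h with compound before paclitaxel. Cells were fixed in 4% paraformaldehyde for 60 min at room temperature and washed. TUNEL labelling with fluorescein was read by flow cytometry as % TUNEL-positive cells, with at least three independent experiments.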

The test system of series [3] is IGROV-1. The experiment in a line: Reduction of paclitaxel-induced p21 expression in human IGROV1 cells at 0.12 uM after 24 hrs by Western blot analysis. It counts as functional, cell-based. The method in brief:
(§2)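 IGROV-1 cells were treated 24 h with paclitaxel 0.12 µM, compound, or both, then lysed. p53 and p21waf1 were detected by Western blot.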

Series [4] has as its system IGROV-1. The experiment in a line: Reduction of paclitaxel-induced p21 expression in human IGROV1 cells at 5 uM after 24 hrs by Western blot analysis. It counts as functional, cell-based. The method in brief: as §2
For series [5], the system named is IGROV-1. As to the kind of experiment: Reduction of paclitaxel-induced p21 expression in human IGROV1 cells at 0.3 uM after 24 hrs by Western blot analysis. It counts as functional, cell-based. The essentials: as §2
For orientation: Immunoblotting shows a protein as a band on a membrane.

Series [6] concerns IGROV-1. As to the kind of experiment: Reduction of paclitaxel-induced p21 expression in human IGROV1 cells at 10 uM after 24 hrs by Western blot analysis. Format: functional, cell-based. The method in brief:
as §2

The test system of series [7] is IGROV-1. The experiment in a line: Antitumor activity against human IGROV1 cells xenografted in athymic Swiss nude mouse assessed as tumor volume inhibition at 3 mg/kg, iv every 4 days for 4 administration. Format: functional. Further details: scale not given: the % may be the effect or the level left. The method in brief:
(§3)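 Female athymic Swiss nude mice received IGROV-1 tumors sc in the right flank (10^7 cells/mouse), then maintained by serial sc passage of about 3x3x3 mm fragments. Dosing was iv, q4dx4, starting when tumors were about 80 mg. Read-out was % tumor volume inhibition, treated vs control, 4 mice per group, Student's t-test vs control.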

In series [8] the test system is IGROV-1. The experiment in a line: Antitumor activity against human IGROV1 cells xenografted in athymic Swiss nude mouse assessed as tumor volume inhibition at 9 mg/kg, iv every 4 days for 4 administration. Format: functional. Further details: scale not given: the % may be the effect or the level left. The essentials: as §3
The test system of series [9] is Mus musculus. The experiment in a line: Toxicity in athymic Swiss nude mouse assessed as body weight loss at 3 mg/kg, iv every 4 days for 4 administration. The settings on record: in vivo, 96 h. More on the design: dose 3 mg/kg, route intravenous. It counts as organism-based. The essentials:
(§4)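 Female athymic Swiss nude mice with sc IGROV-1 xenografts were dosed iv every four days for 4 administrations (q4dx4), 4 mice per group. Toxicity was scored as % body weight loss from drug treatment, with lethal toxicity counted per group.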

The subject of series [10] is Mus musculus. The experiment in a line: Toxicity in athymic Swiss nude mouse assessed as body weight loss at 9 mg/kg, iv every 4 days for 4 administration. Format: organism-based. Particulars: in vivo, 96 h. Further details: dose 9 mg/kg, route intravenous. The essentials:
as §4

Series [11] concerns Mus musculus. As to the kind of experiment: Toxicity in athymic Swiss nude mouse assessed as lethal toxicity at 3 mg/kg, iv every 4 days for 4 administration. Format: organism-based. The settings on record: in vivo, 96 h. Further details: dose 3 mg/kg, route intravenous. The essentials: (§5)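 Female athymic Swiss nude mice bearing sc IGROV-1 human ovarian carcinoma xenografts (10^7 exponentially growing cells/mouse into right flank; lines kept by serial sc fragment passage). Dosed iv every four days for 4 administrations (q4dx4), starting when tumors were measurable (around 80 mg). Lethal toxicity scored as animals dying per group (4 mice/group).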

The test system of series [12] is Mus musculus. The experiment in a line: Toxicity in athymic Swiss nude mouse assessed as lethal toxicity at 9 mg/kg, iv every 4 days for 4 administration. Particulars: in vivo, 96 h. Further details: dose 9 mg/kg, route intravenous. It counts as organism-based. The essentials:
as §5

Series [13] concerns IGROV-1. As to the kind of experiment: Antitumor activity against human IGROV1 cells xenografted in athymic Swiss nude mouse assessed as tumor volume inhibition at 18 mg/kg, iv every 4 days for 4 administration. Format: functional. More on the design: scale not given: the % may be the effect or the level left. The method in brief:
as §3
On the technique in general: Xenograft models place foreign cells or tissue in a host animal.

Series [14] has as its system Mus musculus. The experiment in a line: Toxicity in athymic Swiss nude mouse assessed as body weight loss at 18 mg/kg, iv every 4 days for 4 administration. Format: organism-based. More on the design: dose 18 mg/kg, route intravenous. Particulars: in vivo, 96 h. The method in brief: as §4
Series [15] has as its system Mus musculus. As to the kind of experiment: Toxicity in athymic Swiss nude mouse assessed as lethal toxicity at 18 mg/kg, iv every 4 days for 4 administration. It counts as organism-based. Further details: dose 18 mg/kg, route intravenous. Particulars: in vivo, 96 h. The method in brief:
as §5

Series [16] relates to IGROV-1. The experiment in a line: Induction of apoptosis in human IGROV1 cells at 0.12 uM after 72 hrs by TUNEL assay. Format: functional. The essentials:
as §1

Another series concerns U2OS. As to the kind of experiment: Antitumor activity against human U2OS cells xenografted in athymic Swiss nude mouse at 24 mg/kg, iv administered every 4 days relative to paclitaxel. Format: functional, organism-based. More on the design: dose 24 mg/kg. The method in brief:
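U2OS osteosarcoma tumors were grown sc in female athymic Swiss nude mice from 10^7 cells/mouse and kept by serial fragment passage. Dosing was iv every four days for 4 administrations, alone or combined with paclitaxel, starting at about 80 mm3. Controls received solvent. Tumor growth and complete regressions were followed.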

In the case of `Nc1ccc(-c2cn3c4c(sc3n2)CCCC4)cc1` [listing 1 of 3 here], the IC50 in the series on IGROV-1 [1] (igrov-1) was determined as 4 µM. Moreover, in the series on IGROV-1 [2], the Activity was determined as 4%. For `Nc1ccc(-c2cn3c(n2)sc2ccccc23)cc1` [listing 1 of 3 here], the result in the series with IGROV-1 [3], in the series on IGROV-1 [4], in the series on IGROV-1 [5] and in the series with IGROV-1 [6] was Active.

`OCc1ccc(-c2cn3c(n2)sc2ccccc23)cc1` registered an IC50 in the series on IGROV-1 [1] (Homo sapiens, IGROV-1, 72 h) of 7 µM. The same measure, in the same setting: the figure for `NCCC(=O)NCc1ccc(-c2cn3c(n2)sc2ccccc23)cc1` is 3 µM. On to `Cl.NCc1ccc(-c2cn3c(n2)sc2ccccc23)cc1`, for which half-maximal inhibition with IGROV-1 [1] (igrov-1) (IC50) required 0.3 µM. For the same compound, the Activity in the series with IGROV-1 [7] is 15%; in the series on IGROV-1 [8], 46%; in the series with Mus musculus [9] it was 3%; in the series with Mus musculus [10], 5%; in the series with Mus musculus [11], “Non-toxic”; in the series with Mus musculus [12], “Non-toxic”. The compound `Nc1ccc(-c2cn3c4c(sc3n2)CCCC4)cc1` [listing 2 of 3 here] showed an IC50 in the series on IGROV-1 [1] (igrov-1) of 19 µM. `Cn1c2ccccc2n2cc(-c3ccc(C#N)cc3)nc12` had an IC50 in the series with IGROV-1 [1] (Homo sapiens, IGROV-1, 72 h) of 7 µM. `CC(C)NC(=O)CCNCc1ccc(-c2cn3c(n2)sc2ccccc23)cc1`: the IC50 in the series on IGROV-1 [1] (Homo sapiens, IGROV-1, 72 h) amounted to 5 µM.

Compound `Cl.NCc1ccc(-c2cn3c4c(sc3n2)CCCC4)cc1` registered an IC50 with IGROV-1 [1] (igrov-1) of 31 µM. For the same compound, the Activity was 21% with IGROV-1 [8]; 27% with IGROV-1 [13]; 6% in the series with Mus musculus [10]; 4% in the series on Mus musculus [14]; “Non-toxic” with Mus musculus [12]; “Non-toxic” in the series on Mus musculus [15]. In the series on IGROV-1 [1] (Homo sapiens, IGROV-1, 72 h), `Brc1ccc(-c2cn3c(n2)sc2ccccc23)cc1` gave an IC50 of 0.3 µM. Consider `NCc1ccc(-c2cn3c(n2)sc2ccccc23)cc1` [listing 1 of 2 here], for which, in the series with IGROV-1 [1] (igrov-1), it took 0.03 µM to reach half-maximal inhibition (IC50).

In turn, `CC(=O)NCc1ccc(-c2cn3c4c(sc3n2)CCCC4)cc1` returned an IC50 in the series with IGROV-1 [1] (Homo sapiens, IGROV-1, 72 h) of 28 µM. For the compound `Nc1ccc(-c2cn3c(n2)sc2ccccc23)cc1` [listing 2 of 3 here], the IC50 in the series with IGROV-1 [1] (igrov-1) is 5 µM. Regarding `N#Cc1ccc(-c2cn3c(n2)sc2ccccc23)cc1`, in the series on IGROV-1 [1] (Homo sapiens, IGROV-1, 72 h), the IC50 amounted to 0.03 µM.

In the series on IGROV-1 [1] (Homo sapiens, IGROV-1, 72 h), `COc1ccc(-c2ccc(-c3cn4c(n3)sc3ccccc34)cc2)cc1` returned an IC50 below 1 µM. For the compound `CCn1c2ccccc2n2cc(-c3ccc(C#N)cc3)nc12`, in the series with IGROV-1 [1] (Homo sapiens, IGROV-1, 72 h), the midpoint of inhibition, the IC50, lay at 4.5 µM.

In the case of `NCc1ccc(-c2cn3c4c(sc3n2)CCCC4)cc1` [listing 1 of 2 here], the outcome in the series with IGROV-1 [3], in the series with IGROV-1 [4], in the series on IGROV-1 [5] and with IGROV-1 [6] was Active. Consider `Nc1ccc(-c2cn3c4c(sc3n2)CCCC4)cc1` [listing 3 of 3 here], for which the result with IGROV-1 [3], in the series on IGROV-1 [4], in the series on IGROV-1 [5] and in the series on IGROV-1 [6] was Active. Turning to `CC(=O)NCc1ccc(-c2cn3c(n2)sc2ccccc23)cc1`, the IC50 in the series with IGROV-1 [1] (Homo sapiens, IGROV-1, 72 h) was found to be 12 µM. In the series with IGROV-1 [16], `CC(=O)O[C@H]1C(=O)[C@@]2(C)[C@H]([C@H](OC(=O)c3ccccc3)[C@]3(O)C[C@H](OC(=O)[C@H](O)[C@@H](NC(=O)c4ccccc4)c4ccccc4)C(C)=C1C3(C)C)[C@]1(OC(C)=O)CO[C@@H]1C[C@@H]2O` [PACLITAXEL] yielded an Activity of 13%. Besides, the result in the series on U2OS was inactive. Consider `NCc1ccc(-c2cn3c(n2)sc2ccccc23)cc1` [listing 2 of 2 here], for which the outcome in the series with IGROV-1 [3], with IGROV-1 [4], with IGROV-1 [5] and with IGROV-1 [6] was Active. `O=[N+]([O-])c1ccc(-c2cn3c(n2)sc2ccccc23)cc1` displayed an IC50 in the series with IGROV-1 [1] (Homo sapiens, IGROV-1, 72 h) of 2 µM. In the case of `Cc1ccc(-c2cn3c4c(sc3n2)CCCC4)cc1`, the IC50 in the series with IGROV-1 [1] (Homo sapiens, IGROV-1, 72 h) was 23 µM. As to `Nc1ccc(-c2cn3c(n2)sc2ccccc23)cc1` [listing 3 of 3 here], 1 µM corresponded to half-maximal inhibition with IGROV-1 [1] (igrov-1) (IC50). In the case of `NCc1ccc(-c2cn3c4c(sc3n2)CCCC4)cc1` [listing 2 of 2 here], half-maximal inhibition in the series with IGROV-1 [1] (igrov-1) (IC50) required 12 µM. Consider `O=Cc1ccc(-c2cn3c(n2)sc2ccccc23)cc1`, for which inhibition in the series with IGROV-1 [1] (Homo sapiens, IGROV-1, 72 h) was half-maximal at 6 µM (IC50). `Cc1ccc(-c2cn3c(n2)sc2ccccc23)cc1` came in with a half-maximal inhibitory concentration (IC50) with IGROV-1 [1] (Homo sapiens, IGROV-1, 72 h) of 0.3 µM. The compound `N#Cc1ccc(-c2cn3c4c(sc3n2)CCCC4)cc1` registered a half-inhibitory concentration (IC50) in the series with IGROV-1 [1] (Homo sapiens, IGROV-1, 72 h) of 8 µM.
